Test results taken from ChEMBL document CHEMBL1122622, “Carbocyclic analogues of xylofuranosylpurine nucleosides. Synthesis and antitumor activity” (J Med Chem, 1984).

Substrate: Nc1ncnc2c1ncn2[C@@H]1O[C@H](CO)[C@@H](O)[C@H]1O
Assay: Compound was evaluated for the kinetic constant on adenosine deaminase and expressed as Km
In short: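 Calf intestinal adenosine deaminase (type III). Adenosine was mixed with a range of test compound concentrations in 1 mL 0.05 M phosphate buffer, pH 7.5, at 25 °C. Reactions were started with 20 milliunits of enzyme, and deamination was followed as the fall in absorbance at 265 nm. Kinetic constants came from Wilkinson analysis, with each point the mean of triplicates.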

B1: Adenosine deaminase (Mus musculus), P03958 (protein)
chain: MAQTPAFNKPKVELHVHLDGAIKPETILYFGKKRGIALPADTVEELRNIIGMDKPLSLPGFLAKFDYYMPVIAGCREAIKRIAYEFVEMKAKEGVVYVEVRYSPHLLANSKVDPMPWNQTEGDVTPDDVVDLVNQGLQEGEQAFGIKVRSILCCMRHQPSWSLEVLELCKKYNQKTVVAMDLAGDETIEGSSLFPGHVEAYEGAVKNGIHRTVHAGEVGSPEVVREAVDILKTERVGHGYHTIEDEALYNRLLKENMHFEVCPWSSYLTGAWDPKTTHAVVRFKNDKANYSLNTDDPLIFKSTLDTDYQMTKKDMGFTEEEFKRLNINAAKSSFLPEEEKKELLERLYREYQ
- Km: 7.8 µM
